Assay outcomes as filed in PubChem BioAssay.
HNF4A DNA FP = change in binding of human HNF4 alpha to DNA. activity change, % at 10 µM. HNF4a-FITC DNA binding, fluorescence polarization, 1 h. actives 0.3% (n = 360,000). AID 1224865; in the data active means activity change above about 30%, passing the limit was not always enough
CSN inh = inhibitors of human CSN-mediated cullin deneddylation; Q92905; Purified CSN, SCF-Nedd8-OG deneddylation, fluorescence polarization; inhibition, % at 12.5 µM; actives 0.38% (n = 360,000); AID 651999;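 active means pattern-corrected inhibition above about 35%, with an unprinted fluorescence ratio check between 0.5 and 1.5, limit read from the data, passing the limit was not always enough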
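Schedule: reaction 90 min, room temperature / Assay system: HEK293T-derived human Csn5 enzyme / Input: Csn5 at 0.24 nM final / Measure: inhibition of Csn5 cleavage, % / Control set: substrate-only high control, full reaction low control / Technique: fluorescence polarization of the substrate / Buffer or medium: Tris/NaCl/DTT buffer, pH 7.5 / Reagent: SCFSkp2-Nedd8OG substrate at 10 nM final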
TPT1 inhibitor = C. albicans TPT1 enzyme inhibition; inhibition, % at 5 µM; actives 0.81% (n = 300,000); recombinant caTPT1, FP RNA substrate dephosphorylation;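 active means inhibition above the mean of all tested compounds plus 3 SD, set per screening campaign, cut at about 24% in these data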
Rtt109 HAT inh = C. albicans Rtt109 histone acetyltransferase inhibition. Q5AAJ8. purified Rtt109/Vps75, ThioGlo CoA-SH fluorescence, 4 h. inhibition, % at 34.9 µM. actives 0.16% (n = 330,000). AID 540336;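 active means inhibition of at least 50% in every replicate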
Target sequence (Q5AAJ8 whole entry, looked up): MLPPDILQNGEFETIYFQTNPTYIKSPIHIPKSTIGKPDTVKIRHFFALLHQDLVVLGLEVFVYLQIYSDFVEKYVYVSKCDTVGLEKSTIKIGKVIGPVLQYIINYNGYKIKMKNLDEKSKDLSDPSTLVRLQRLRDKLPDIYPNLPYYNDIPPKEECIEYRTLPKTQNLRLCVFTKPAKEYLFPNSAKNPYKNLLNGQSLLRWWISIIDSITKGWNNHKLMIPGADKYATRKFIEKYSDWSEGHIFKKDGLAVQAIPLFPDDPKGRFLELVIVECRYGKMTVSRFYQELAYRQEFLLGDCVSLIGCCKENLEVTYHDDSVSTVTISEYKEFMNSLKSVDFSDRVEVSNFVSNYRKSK
caTPT1 confirm = confirmation of Candida albicans TPT1 inhibitors | shares compounds with TPT1 inhibitor | recombinant caTPT1, fluorescence polarization, RNase T1 coupled | inhibition, % at 5 µM | actives 74% (n = 2,400);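 active means inhibition above the primary screen limit, the mean inhibition of all tested compounds plus 3 SD, cut at about 25% in these data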
RNase T1 counter = RNase T1 inhibition in TPT1 counter-screen; shares compounds with TPT1 inhibitor; RNase T1 cleavage, fluorescence polarization, 1536-well; inhibition, % at 5 µM; actives 83% (n = 2,400);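 active means inhibition above the solvent-only control well mean plus 3 SD, limit set per screening run, cut at about 23% in these data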;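 further: inhibitors block cleavage so intact labeled substrate keeps polarization high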
Target sequence (P00651 whole entry, looked up): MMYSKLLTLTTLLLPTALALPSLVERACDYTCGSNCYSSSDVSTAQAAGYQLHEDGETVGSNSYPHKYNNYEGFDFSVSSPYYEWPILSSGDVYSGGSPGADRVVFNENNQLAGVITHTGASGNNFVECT
Hits are given with their value; ! = repeats disagree. The list is not random: actives were taken first. Their share in the collection is about 1.2%.

Screening COc1ccc(CN2Cc3cc(-c4cccc(F)c4)ccc3-n3nncc3C2)cc1 returned HNF4A DNA FP inactive and CSN inh inactive.
Screening CCOP(=O)(OCC)C1(C(=O)O)CCCC1 returned HNF4A DNA FP inactive, CSN inh inactive, TPT1 inhibitor inactive and Rtt109 HAT inh inactive.
For O=C(Nc1ccc(F)cc1)N1Cc2ccccc2-n2nncc2C1 the results were HNF4A DNA FP inactive and CSN inh inactive.
For COc1ccc(CN2C(=O)NC(=O)/C(=C/c3ccoc3)C2=O)cc1 the results were HNF4A DNA FP inactive, CSN inh inactive, TPT1 inhibitor 174, Rtt109 HAT inh inactive, caTPT1 confirm inactive and RNase T1 counter 32.
Screening Cc1ccccc1N1C(=O)/C(=C/c2ccco2)C(=O)NC1=S returned TPT1 inhibitor 80, caTPT1 confirm 80 and RNase T1 counter inactive.
Screening COc1ccccc1NC(=O)COC(=O)c1cn(C)c2ccccc12 returned HNF4A DNA FP inactive, CSN inh inactive and Rtt109 HAT inh inactive.
For COc1cc(/C=C/c2nc3ccccc3c(=O)n2-c2cccc(O)c2)ccc1O the results were HNF4A DNA FP inactive, CSN inh inactive, TPT1 inhibitor 34, Rtt109 HAT inh inactive, caTPT1 confirm 50 and RNase T1 counter 54.
CCCCn1c(O)c(C(=O)/C=C/c2c[nH]c3ccccc23)c(=O)[nH]c1=O was read as HNF4A DNA FP inactive, CSN inh inactive, TPT1 inhibitor 121, Rtt109 HAT inh inactive, caTPT1 confirm 178 and RNase T1 counter 161.
For Cc1ccc(Sc2ccc(C=C3C(=O)N(C)C(=O)N(C)C3=O)o2)cc1 the results were HNF4A DNA FP inactive, CSN inh inactive, TPT1 inhibitor inactive and Rtt109 HAT inh inactive.
`O=C1NC(=O)N(c2ccccc2)C(=O)/C1=C\C=C\c1ccccc1` gave HNF4A DNA FP inactive, CSN inh inactive, TPT1 inhibitor inactive and Rtt109 HAT inh inactive.
`CCCC(CCC)C(=O)OC[N+](C)(C)CCOC(=O)C(O)(c1ccccc1)C1CCCC1` (centres undefined) gave HNF4A DNA FP inactive, CSN inh inactive, TPT1 inhibitor inactive and Rtt109 HAT inh 57.
For Cn1cccc1/C=C1/C(=O)NC(=O)N(Cc2ccccc2)C1=O the results were HNF4A DNA FP inactive, CSN inh inactive, TPT1 inhibitor inactive and Rtt109 HAT inh inactive.
For Cc1ccc(N2C(=O)NC(=O)/C(=C/c3ccoc3)C2=O)cc1 the results were HNF4A DNA FP inactive, CSN inh 88 and Rtt109 HAT inh inactive.
Screening CN(C(=O)Cc1ccc(Cl)c(Cl)c1)C(CN1CCCC1)c1cccc(OCC(=O)O)c1 (centres undefined) returned HNF4A DNA FP inactive, CSN inh inactive, TPT1 inhibitor inactive and Rtt109 HAT inh inactive.
Screening COc1ccc(CN2C(=O)NC(=O)/C(=C/c3cc(OC)c(OC)c(OC)c3)C2=O)cc1 returned HNF4A DNA FP inactive, CSN inh inactive, TPT1 inhibitor inactive and Rtt109 HAT inh inactive.
O=c1[nH]c(=O)n(-c2cccc(Cl)c2)c(O)c1/C=N/c1ccccn1 was read as HNF4A DNA FP inactive, CSN inh inactive, TPT1 inhibitor 30, Rtt109 HAT inh inactive, caTPT1 confirm inactive and RNase T1 counter 24.
COc1ccc(OC)c(N=Cc2c(O)n(Cc3ccccc3)c(=S)[nH]c2=O)c1 was read as HNF4A DNA FP inactive, CSN inh inactive, TPT1 inhibitor inactive and Rtt109 HAT inh inactive.
C=CCNC(=S)/N=C/c1c(O)[nH]c(=O)[nH]c1=O was read as HNF4A DNA FP inactive, CSN inh inactive, TPT1 inhibitor 26, Rtt109 HAT inh inactive, caTPT1 confirm inactive and RNase T1 counter 23.
NCC(O)c1cc(O)c(O)cc1F (centres undefined) was read as HNF4A DNA FP inactive, CSN inh inactive, TPT1 inhibitor inactive and Rtt109 HAT inh inactive.
For O=C1NC(=O)C(=Cc2cc3c(cc2[N+](=O)[O-])OCO3)C(=O)N1 the results were HNF4A DNA FP inactive, CSN inh inactive, TPT1 inhibitor inactive and Rtt109 HAT inh 74.
Screening N#CC(C#N)=Cc1ccc(-c2ccccc2F)o1 returned HNF4A DNA FP inactive, CSN inh inactive, TPT1 inhibitor inactive and Rtt109 HAT inh inactive.
`O=C1NC(=O)C(=Cc2coc3ccccc3c2=O)C(=O)N1` gave HNF4A DNA FP inactive, CSN inh inactive and TPT1 inhibitor inactive.
O=c1[nH]c(=S)n(-c2ccc(Br)cc2)c(O)c1C=Nc1ccc(N2CCOCC2)cc1 was read as HNF4A DNA FP inactive, CSN inh inactive, TPT1 inhibitor inactive and Rtt109 HAT inh inactive.
For CC1(C)OC(c2ccccc2)=C/C(=C/C=C2C(=O)NC(=S)NC2=O)O1 the results were TPT1 inhibitor 129, caTPT1 confirm 77 and RNase T1 counter 76.
Screening O=C(O)Cn1cc(C(=O)c2ccccc2F)c2ccccc21 returned HNF4A DNA FP inactive, CSN inh inactive, TPT1 inhibitor inactive and Rtt109 HAT inh inactive.
`COc1ccc(CNC(=O)CCC(=O)N2C[C@H]3C[C@H](C2)c2cccc(=O)n2C3)cc1OC` gave HNF4A DNA FP inactive, CSN inh inactive, TPT1 inhibitor inactive and Rtt109 HAT inh inactive.
`O=c1[nH]c(CN2CC=C(c3ccccc3)CC2)nc2scc(-c3ccccc3)c12` gave HNF4A DNA FP inactive, CSN inh inactive, TPT1 inhibitor 54, Rtt109 HAT inh inactive, caTPT1 confirm 32 and RNase T1 counter 45.
`O=[N+]([O-])c1cc2c(cc1CNCCc1ccc3c(c1)OCO3)OCO2` gave HNF4A DNA FP inactive, CSN inh inactive, TPT1 inhibitor 32, caTPT1 confirm inactive and RNase T1 counter inactive.
C1=C(c2c[nH]c3ccccc23)CCNC1 was read as TPT1 inhibitor 80, caTPT1 confirm 50 and RNase T1 counter 58.
O=c1[nH]c(=S)n(-c2ccccc2F)c(O)c1C=Nc1ccc(N2CCOCC2)cc1 was read as HNF4A DNA FP inactive, CSN inh inactive, TPT1 inhibitor 33, caTPT1 confirm 47 and RNase T1 counter 60.
Screening O=C1NC(=O)N(c2ccc(Br)cc2)C(=O)/C1=C/c1ccsc1 returned HNF4A DNA FP inactive, CSN inh inactive, TPT1 inhibitor 30, Rtt109 HAT inh inactive, caTPT1 confirm inactive and RNase T1 counter inactive.
`COc1cc(/C=C2\C(=O)NC(=O)N(c3ccc(C)cc3)C2=O)cc(OC)c1O` gave HNF4A DNA FP inactive, CSN inh inactive, TPT1 inhibitor 31, caTPT1 confirm inactive and RNase T1 counter inactive.
For O=C1NC(=O)N(c2ccccc2)C(=O)/C1=C\c1ccc([N+](=O)[O-])o1 the results were TPT1 inhibitor inactive.
For CN1CCN(c2ccc(C=O)cc2)CC1 the results were HNF4A DNA FP inactive, CSN inh inactive, TPT1 inhibitor inactive and Rtt109 HAT inh inactive.
